Arrestin-AP2 inh: inhibitors of human beta-arrestin and AP2 interaction; inhibition, % at 10 µM; 340,000 tested, 0.31% active; FITC-arrestin peptide / GST-AP2 beads, flow cytometry; AP2 beta2 appendage carries R879A mutation;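 active means inhibition above a set limit, near 3 SD of compounds lacking own fluorescence, cut at about 54% in these data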;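 further: plate controls were DMSO wells for no effect and 5 µM unlabelled arrestin peptide for full effect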
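Material – AP2 appendage R879A on GSH beads · Buffer or medium – PBS with 0.05% Tween 20 and 0.1% BSA · Probe or stimulus – fluorescein-tagged arrestin peptide at 50 nM final · Incubation – compound with beads 12 min RT, then probe 1 h RT · Detection – high-throughput flow cytometry of beads, ex 488, em 535 nm · Evaluation – percent response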
PLCb3 inh: PLC-beta3 (human) inhibition, primary screen | 370,000 tested, 0.18% active | AID 720704 | Purified PLC-beta3, fluorogenic substrate, fluorescence | inhibition, % at 12.2 µM;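 further: 0% = median of compound wells on plate and 100% = full blocker control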
PLCg1 inh: inhibitors of human phospholipase C gamma1; purified PLC-gamma1, fluorogenic substrate, fluorescence; inhibition, % at 12.2 µM; 370,000 tested, 0.84% active; AID 720700; P19174; in the data active means inhibition above about 9.5%
NTR1 agonist: NTR1 (human) agonism; NTR1-U2OS beta-arrestin-GFP spot imaging, agonist mode; activation, % at 20 µM; AID 493036; 330,000 tested, 0.17% active; P30989;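 active means activation at or above 40% of the spot to cytoplasm intensity ratio, with at least 20 cells analyzed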;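 further: 0% = DMSO without peptide and 100% = 100 nM NTR1 peptide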
Target sequence (P30989 whole entry, looked up): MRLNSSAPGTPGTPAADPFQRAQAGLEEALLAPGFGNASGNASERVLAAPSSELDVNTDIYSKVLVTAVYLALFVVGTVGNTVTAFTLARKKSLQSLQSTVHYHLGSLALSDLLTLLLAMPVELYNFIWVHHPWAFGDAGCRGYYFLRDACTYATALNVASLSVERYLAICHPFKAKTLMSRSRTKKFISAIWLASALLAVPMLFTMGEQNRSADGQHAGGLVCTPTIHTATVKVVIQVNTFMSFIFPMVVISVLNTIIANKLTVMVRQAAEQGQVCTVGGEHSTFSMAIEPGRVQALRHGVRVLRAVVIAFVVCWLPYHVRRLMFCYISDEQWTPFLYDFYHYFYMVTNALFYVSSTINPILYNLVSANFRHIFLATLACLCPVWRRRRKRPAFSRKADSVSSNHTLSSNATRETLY
PLCgamma1 ctr: counter-screen for PLC-beta3 inhibitors: inhibitors of human PLC-gamma1 | shares compounds with PLCg1 inh | purified PLC-gamma1, fluorogenic substrate, fluorescence | inhibition, % at 12.3 µM | 3,300 tested, 3.1% active | AID 743258; in the data active means inhibition above about 9.5%
PLCb3 confirm: confirmation of human PLC-beta3 inhibitors. 3,300 tested, 1% active. shares compounds with PLCg1 inh. purified PLC-beta3, fluorogenic substrate fluorescence. AID 743261. inhibition, % at 12.3 µM
* hit, by the source's call; nt = not tested or not shown. The list is not random: actives were taken first. Their share in the collection is about 1.3%. Unless noted, no stated cut-off is given here; in the data, active means inhibition above about 11%; inactive means the rest.

SMILES	Arrestin-AP2 inh	PLCb3 inh	PLCg1 inh	NTR1 agonist	PLCgamma1 ctr	PLCb3 confirm
COC(=O)[C@]12C[C@H](CC(=O)N3CCN(C(=O)c4ccco4)CC3)C(=O)N(Cc3cccc4ccccc34)C1=C[C@H](C1CCCC1)O[C@@H]2C	nt	5	8	nt	nt	nt
COc1ccc(NC(=O)c2cccc3ccccc23)cc1	-1	-4	9.9*	3	-8	-4
Cc1ccc(S(=O)(=O)NCC(c2ccco2)N2CCc3ccccc32)cc1 (stereo not drawn)	3	-7	-3	5	nt	nt
CCOC(=O)C(C(=O)NCCCN1CCOCC1)C1CCCCC1 (stereo not drawn)	-7	2	1	2	nt	nt
CC1=NN(c2ccc(C)c(C)c2)C(=O)C1C(c1cccc(O)c1)C1C(=O)N(c2ccc(C)c(C)c2)N=C1C (stereo not drawn)	9	5	16*	15	0	-1
O=C(CS(=O)c1cccc(Cl)c1)Nc1ccccc1Cl (stereo not drawn)	5	4	11*	1	11*	1
CN1CCC(N[C@@H](Cc2ccccc2)C(=O)NCCCc2ccccc2)(C(=O)NCCc2c[nH]c3ccccc23)CC1	nt	1	4	nt	nt	nt
CC(C)(C)c1ccc(S(=O)(=O)N2CCN(C(=O)C(=O)c3cccc(C(F)(F)F)c3)CC2)cc1	nt	0	-1	nt	nt	nt
CC1Oc2ccccc2N(CC(=O)Nc2ccc3c(c2)OCCO3)C1=O (stereo not drawn)	-1	9	11*	0	-4	1
COc1ccc(Cl)cc1S(=O)(=O)N(C)CC(=O)NCc1ccccn1	-9	-6	9.6*	-4	-1	1
O=C1NC(c2ccccc2)c2c(-c3ccccc3)n[nH]c21 (stereo not drawn)	nt	1	1	nt	nt	nt
Cc1ccc(-c2nnn(CC(=O)N3CCCCC3)n2)c(-n2cnnn2)c1	-5	12*	8	-2	-3	1
CN(CC(=O)Nc1cccc(F)c1)C(=O)Cc1n[nH]c(=O)c2ccccc12	1	2	0	0	nt	nt
CCCCCCCCN1C(=O)[C@@H](CC(=O)NCCCN2CCCC2=O)C[C@@]2(C(=O)OC)C1=C[C@H](COCc1ccccc1)O[C@@H]2C	nt	-2	2	nt	nt	nt
O=C(NCCc1ccc(Cl)cc1Cl)c1cncc(Br)c1	-5	0	11*	-1	-6	-2
COc1ccc(-n2c(=O)c3ccccc3n(CC(=O)Nc3ccccc3OC)c2=O)cc1	1	-2	1	-1	nt	nt
C[N+]1=C(N)NC2=C3CCCCC3n3c(=O)n(-c4ccccc4)c(=O)n3C2C1 (stereo not drawn)	nt	1	-1	nt	nt	nt
Nc1ncncc1-c1ccc(Cl)cc1	13	-5	1	-1	nt	nt
O=c1c2ccccc2ncn1-c1ccc(Cl)cc1Cl	8	-6	2	1	nt	nt
Cc1ccc(NC(=O)CN(C)C(=O)c2ccc(S(=O)(=O)N(C)c3ccccc3)cc2)cc1	25	-2	11*	2	-2	0
O=C(C[C@@H]1C/C=C\C[C@@H](Cc2ccc(F)cc2)C(=O)OC[C@H]2CCCN2C1=O)NCCO	nt	-3	0	2	nt	nt
COc1ccc(Br)cc1S(=O)(=O)NCCCN1CCOCC1	-1	-2	1	-1	nt	nt
COc1ccc(C(=O)OCC(=O)NC2CC2)cc1S(=O)(=O)N1CCOCC1	-17	6	9.6*	1	-5	0
COc1ccc(CNC(=O)C2CCC(CNS(=O)(=O)c3ccc(C)cc3)CC2)cc1 (stereo not drawn)	7	2	10*	6	-5	-2
CCOC(=O)N1CCN(C(=O)C[C@H]2C[C@@]3(C(=O)OC)C(=C[C@H](C4CCCC4)O[C@@H]3C)N(Cc3ccco3)C2=O)CC1	nt	1	-1	nt	nt	nt
SMILES	Arrestin-AP2 inh	PLCb3 inh	PLCg1 inh	NTR1 agonist	PLCgamma1 ctr	PLCb3 confirm
Cc1c(C(=O)c2ccc(F)cc2F)c2ccccn2c1CCc1ccccn1	nt	-335	-295	nt	nt	nt
COc1ccc(CCN2CC(C(=O)NCc3ccccc3)CCC2=O)cc1 (stereo not drawn)	1	-4	2	0	nt	nt
Cn1c(=O)c2c(ncn2Cc2ccc(O)c([N+](=O)[O-])c2)n(C)c1=O	nt	5	4	nt	nt	nt
Cc1cc(C(=O)N2CCN(c3ccc([N+](=O)[O-])cc3)CC2)no1	15	9	9.5*	-1	-4	-3
COC(=O)[C@]12C=CCN1[C@H](c1ccc(Cl)cc1)c1c(c3ccccc3n1S(=O)(=O)c1ccc(C)cc1)C2	nt	-70	-56	nt	nt	nt
CCN(CC)C(=O)c1nc[nH]c1C(=O)N(CC)CC	-2	7	14*	1	0	0
CC1CCN(C2(O)C(=O)Nc3ccc([N+](=O)[O-])cc32)CC1 (stereo not drawn)	10	14*	10*	1	-3	3
COc1cc(CNc2ncnc3c2ncn3[C@H]2CN(Cc3cccc(C(F)(F)F)c3)C[C@@H](CO)O2)cc(OC)c1OC	nt	3	9.6*	nt	-2	2
c1ccc(CSc2nnc(SCc3ccccn3)s2)nc1	5	14*	11*	3	-4	-3
COc1ccc(NC(=O)c2cc3c(Cl)nc4ccccc4c3s2)cc1OC	-1	4	1	14	nt	nt
O=C(CCCN1C(=O)/C(=C/c2ccco2)SC1=S)Nc1cccc(C(=O)O)c1	24	-12	11*	-1	9	-14
Cc1cccc(-n2c(SCC(N)=O)nc3c(c2=O)C2(CCCC2)Cc2ccccc2-3)c1	20	-18	-16	16	nt	nt
CN1CCN(C(c2ccccc2)c2nnnn2C(C)(C)C)CC1 (stereo not drawn)	nt	5	12*	nt	-1	-7
O=S1(=O)c2ccc(N3CCN(Cc4ccccc4F)CC3)cc2Oc2ccccc2CN1Cc1cn(Cc2cccc(F)c2)nn1	nt	-3	-3	nt	nt	nt
O=C(Nc1ncccn1)C1CCCCC1	39	-4	11*	1	-9	-1
CCn1c(SCC(=O)Nc2ccccc2-c2ccccc2)nnc1-c1ccc(C)cc1	nt	-1	-2	nt	nt	nt
O=C(CSc1ccc(-c2cccc([N+](=O)[O-])c2)nn1)N1CCCCC1	14	0	14*	4	-2	3
O=C(NCc1n[nH]c(=S)n1-c1cccc(C(F)(F)F)c1)c1ccc(S(=O)(=O)N2CCCC2)cc1	-16	2	1	0	nt	nt
CCN(c1cccc(C(F)(F)F)c1)S(=O)(=O)c1ccc2c(c1)CCN2C(C)=O	1	5	14*	0	-9	-5
CCOC(=O)c1c(C)oc2cc(Br)c(OC)cc12	-3	1	9.8*	10	-4	-4
C=CCNC(=S)N/N=C/c1ccc(OCc2ccccc2Cl)cc1	1	-1	10*	20	-5	-9
CCCCCc1ccc(NC(=O)OCCN2C(=O)CCC23CCC(c2ccccc2)CC3)cc1 (stereo not drawn)	nt	6	2	nt	nt	nt
O=C(CN1C(=O)NC2(CCCCCCC2)C1=O)NCc1ccc(Cl)cc1	-12	-4	12*	4	-5	-3
COCCNc1nc2c(c(=O)n(Cc3ccc(OC)cc3)c(=O)n2C)n1C	-1	1	0	0	nt	nt

Bioassay records as filed in PubChem BioAssay.
